# Measured values: ChEMBL document CHEMBL1136788, “A novel antibacterial 8-chloroquinolone with a distorted orientation of the N1-(5-amino-2,4-difluorophenyl) group” (2003)
# Key:
# Format in all cases: functional
# Staphylococcus aureus = experiment: Tested for in vitro antibacterial activity against methicillin resistant Staphylococcus aureus W9501
# Method in brief: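 Agar dilution per NCCLS standard method in Mueller Hinton medium; two-fold serial dilutions of test compound from 128 to 0.002 μg/mL. Plates inoculated with about 10^4 organisms, incubated 37 °C for 18 h. MIC read as lowest concentration giving no visible growth on the plate.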
# Streptococcus pneumoniae = experiment: Tested for in vitro antibacterial activity against Streptococcus pneumoniae W1466
# Method in brief: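 Agar dilution per NCCLS in Mueller Hinton medium supplemented with 10% horse blood. Twofold dilutions spanned 128–0.002 μg/mL. Inoculum was about 10^4 organisms, incubated at 37 °C for 18 h. MIC was the lowest concentration with no visible growth.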
# Pseudomonas aeruginosa = experiment: Tested for in vitro antibacterial activity against Pseudomonas aeruginosa W348
# Method in brief: (§1)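 Agar dilution per NCCLS. Twofold serial dilutions (128–0.002 μg/mL) were made in Mueller Hinton medium. Plates were inoculated with about 10^4 organisms and incubated at 37 °C for 18 h. MIC was the lowest concentration giving no visible growth.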
# Escherichia coli = experiment: Tested for in vitro antibacterial activity against Escherichia coli W9523; method in brief: as §1
# [1] = Tested for in vitro antibacterial activity against Gram (+) bacteria
# Method in brief: (§2)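 Value is the geometric mean of MICs over a panel: 14 Gram (–) or 13 Gram (+) strains. MICs came from NCCLS agar dilution in Mueller Hinton medium (10% horse blood added for S. pneumoniae), with twofold dilutions from 128 to 0.002 μg/mL. Inoculum was about 10^4 organisms, at 37 °C for 18 h; endpoint was no visible growth.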
# [2] = In vitro antibacterial activity against Gram (-) bacteria; method in brief: as §2
Compound,MIC (Staphylococcus aureus),MIC (Streptococcus pneumoniae),MIC (Pseudomonas aeruginosa),MIC (Escherichia coli),GM-MIC [1],GM-MIC [2]
NC1CN(c2c(F)cc3c(=O)c(C(=O)O)cn(-c4ccc(F)cc4F)c3c2Cl)C1,8 µg/mL,0.03 µg/mL,16 µg/mL,32 µg/mL,0.13 µg/mL,0.06 µg/mL
Nc1c(F)ccc(-n2cc(C(=O)O)c(=O)c3cc(F)c(N4CC[C@H](N)C4)nc32)c1F,,,,,1.61 µg/mL,0.32 µg/mL
Nc1cc(-n2cc(C(=O)O)c(=O)c3cc(F)c(N4CC[C@H](N)C4)nc32)ccc1F,,,,,0.45 µg/mL,0.14 µg/mL
CN(C)C1CN(c2c(F)cc3c(=O)c(C(=O)O)cn(-c4cc(N)c(F)cc4F)c3c2Cl)C1,,,,,0.12 µg/mL,0.22 µg/mL
Nc1cc(-n2cc(C(=O)O)c(=O)c3cc(F)c(N4CC[C@H](N)C4)nc32)c(F)cc1F,,,,,0.26 µg/mL,0.1 µg/mL
Cc1c(N2CC(N)C2)c(F)cc2c(=O)c(C(=O)O)cn(-c3cc(N)c(F)cc3F)c12,,,,,0.09 µg/mL,0.03 µg/mL
Nc1cc(-n2cc(C(=O)O)c(=O)c3cc(F)c(N4CC(N)C4)cc32)c(F)cc1F,,,,,0.49 µg/mL,0.12 µg/mL
CNC1CN(c2c(F)cc3c(=O)c(C(=O)O)cn(-c4cc(N)c(F)cc4F)c3c2Cl)C1,,,,,0.08 µg/mL,0.04 µg/mL
Nc1cc(-n2cc(C(=O)O)c(=O)c3cc(F)c(N4CC(N)C4)c(F)c32)c(F)cc1F,,,,,0.42 µg/mL,0.08 µg/mL
Nc1cc(-n2cc(C(=O)O)c(=O)c3cc(F)c(N4CC[C@H](N)C4)c(F)c32)c(F)cc1F,,,,,0.34 µg/mL,0.22 µg/mL
Nc1cc(-n2cc(C(=O)O)c(=O)c3cc(F)c(N4CC[C@H](N)C4)nc32)c(F)c(F)c1F,,,,,3.22 µg/mL,1.81 µg/mL
Nc1cc(-n2cc(C(=O)O)c(=O)c3cc(F)c(N4CC[C@H](N)C4)cc32)c(F)cc1F,,,,,0.22 µg/mL,0.14 µg/mL
Nc1cc(-n2cc(C(=O)O)c(=O)c3cc(F)c(N4CCNCC4)c(Cl)c32)c(F)cc1F,,,,,1.61 µg/mL,0.52 µg/mL
Nc1ccc(F)c(-n2cc(C(=O)O)c(=O)c3cc(F)c(N4CC[C@H](N)C4)nc32)c1,,,,,1.99 µg/mL,0.86 µg/mL
CC1(N)CN(c2c(F)cc3c(=O)c(C(=O)O)cn(-c4cc(N)c(F)cc4F)c3c2Cl)C1,,,,,0.1 µg/mL,0.06 µg/mL
Nc1cc(-n2cc(C(=O)O)c(=O)c3cc(F)c(N4CCNCC4)cc32)c(F)cc1F,,,,,1.05 µg/mL,0.15 µg/mL
Nc1cc(-n2cc(C(=O)O)c(=O)c3cc(F)c(N4CC(N)C4)nc32)c(F)cc1F,,,,,0.65 µg/mL,0.15 µg/mL
CCNC1CN(c2c(F)cc3c(=O)c(C(=O)O)cn(-c4cc(N)c(F)cc4F)c3c2Cl)C1,,,,,0.12 µg/mL,0.08 µg/mL
Nc1cc(-n2cc(C(=O)O)c(=O)c3cc(F)c(N4CC(N)C4)c(Cl)c32)c(F)cc1F,1 µg/mL,0.008 µg/mL,1 µg/mL,1 µg/mL,0.07 µg/mL,0.03 µg/mL
Nc1cc(-n2cc(C(=O)O)c(=O)c3cc(F)c(N4CC(N)C4)c(Br)c32)c(F)cc1F,,,,,0.07 µg/mL,0.04 µg/mL
Nc1cc(-n2cc(C(=O)O)c(=O)c3cc(F)c(N4CCNCC4)nc32)c(F)cc1F,,,,,5.81 µg/mL,1.72 µg/mL
Nc1cc(-n2cc(C(=O)O)c(=O)c3cc(F)c(N4CCNCC4)c(F)c32)c(F)cc1F,,,,,2.6 µg/mL,0.39 µg/mL
Nc1cc(-n2cc(C(=O)O)c(=O)c3cc(F)c(N4CC[C@H](N)C4)c(Cl)c32)c(F)cc1F,,,,,1.16 µg/mL,1.21 µg/mL
O=C(O)c1cn(C2CC2)c2cc(N3CCNCC3)c(F)cc2c1=O [CIPROFLOXACIN],128 µg/mL,1 µg/mL,,128 µg/mL,0.99 µg/mL,0.04 µg/mL
NC1CCN(c2nc3c(cc2F)c(=O)c(C(=O)O)cn3-c2ccc(F)cc2F)C1 (configuration not stated) [TOSUFLOXACIN],,,,,0.44 µg/mL,0.12 µg/mL
N[C@@H]1[C@H]2CN(c3nc4c(cc3F)c(=O)c(C(=O)O)cn4-c3ccc(F)cc3F)C[C@@H]12 [TROVAFLOXACIN],128 µg/mL,0.25 µg/mL,16 µg/mL,> 128 µg/mL,0.29 µg/mL,0.3 µg/mL
